# Assay results published in ChEMBL document CHEMBL1134576, “Discovery of potent antagonists of leukocyte function-associated antigen-1/intercellular adhesion molecule-1 interaction. 3. Amide (C-ring) structure-activity relationship and improvement of overall properties of arylthio cinnamides” (J Med Chem, 2001).
# Where “and” joins values, the source holds several entries; their conditions need not be identical. Equal values may be shown once.
# Legend:
# [1] = molecular target: Intercellular adhesion molecule (ICAM-1), Integrin alpha-L/beta-2 (Homo sapiens, UniProt P05107+P20701); test: Ability to antagonise the Leukocyte function-associated Antigen-1/ Intracellular Adhesion molecule-1 interaction (LFA-1/ICAM-1); type: functional
# Chain of Intercellular adhesion molecule (ICAM-1), Integrin alpha-L/beta-2 (P20701 whole entry): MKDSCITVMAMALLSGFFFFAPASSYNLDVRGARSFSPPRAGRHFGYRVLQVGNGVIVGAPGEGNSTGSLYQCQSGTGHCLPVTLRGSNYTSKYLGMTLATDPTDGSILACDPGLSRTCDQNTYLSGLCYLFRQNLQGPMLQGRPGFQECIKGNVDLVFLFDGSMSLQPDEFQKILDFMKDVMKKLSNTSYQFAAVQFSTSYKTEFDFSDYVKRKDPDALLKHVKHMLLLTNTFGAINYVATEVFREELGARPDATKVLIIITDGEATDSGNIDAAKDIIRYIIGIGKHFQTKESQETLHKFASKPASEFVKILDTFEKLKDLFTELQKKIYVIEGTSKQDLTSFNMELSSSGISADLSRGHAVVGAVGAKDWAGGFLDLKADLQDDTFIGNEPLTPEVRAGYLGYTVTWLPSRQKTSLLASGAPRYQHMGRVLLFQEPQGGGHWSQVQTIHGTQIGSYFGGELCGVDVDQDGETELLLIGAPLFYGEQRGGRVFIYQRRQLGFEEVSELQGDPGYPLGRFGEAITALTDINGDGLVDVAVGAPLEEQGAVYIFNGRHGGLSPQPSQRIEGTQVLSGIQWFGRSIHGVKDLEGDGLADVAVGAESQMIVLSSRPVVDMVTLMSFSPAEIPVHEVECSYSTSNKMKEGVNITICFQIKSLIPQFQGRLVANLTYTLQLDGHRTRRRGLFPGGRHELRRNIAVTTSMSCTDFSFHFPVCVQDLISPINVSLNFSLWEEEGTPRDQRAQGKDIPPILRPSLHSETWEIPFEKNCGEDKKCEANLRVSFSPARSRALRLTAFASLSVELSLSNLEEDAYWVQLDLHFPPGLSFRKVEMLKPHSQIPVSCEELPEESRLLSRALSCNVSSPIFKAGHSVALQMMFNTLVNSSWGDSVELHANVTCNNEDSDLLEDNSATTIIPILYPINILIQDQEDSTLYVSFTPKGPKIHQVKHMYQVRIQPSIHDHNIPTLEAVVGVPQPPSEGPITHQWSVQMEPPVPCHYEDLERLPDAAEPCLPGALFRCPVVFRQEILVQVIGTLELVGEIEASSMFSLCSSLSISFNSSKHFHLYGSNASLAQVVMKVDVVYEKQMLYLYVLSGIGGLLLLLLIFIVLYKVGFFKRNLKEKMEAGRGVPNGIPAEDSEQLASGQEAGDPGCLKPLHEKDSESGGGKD
# Chain of Intercellular adhesion molecule (ICAM-1), Integrin alpha-L/beta-2 (P05362 whole entry, further chain): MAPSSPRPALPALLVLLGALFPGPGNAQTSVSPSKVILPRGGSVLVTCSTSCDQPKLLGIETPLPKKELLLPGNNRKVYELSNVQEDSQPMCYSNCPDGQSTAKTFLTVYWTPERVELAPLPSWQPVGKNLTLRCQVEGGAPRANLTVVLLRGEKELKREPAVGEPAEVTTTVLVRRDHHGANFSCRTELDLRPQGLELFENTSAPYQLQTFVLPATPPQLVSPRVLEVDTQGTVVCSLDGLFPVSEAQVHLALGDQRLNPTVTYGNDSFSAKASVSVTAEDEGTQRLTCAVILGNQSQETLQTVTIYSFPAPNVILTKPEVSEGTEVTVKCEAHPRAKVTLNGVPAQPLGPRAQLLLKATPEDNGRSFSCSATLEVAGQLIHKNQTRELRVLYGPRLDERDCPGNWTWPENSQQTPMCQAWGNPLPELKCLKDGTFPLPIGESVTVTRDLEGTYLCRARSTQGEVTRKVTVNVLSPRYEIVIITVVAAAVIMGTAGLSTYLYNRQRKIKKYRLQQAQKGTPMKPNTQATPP
# Chain of Intercellular adhesion molecule (ICAM-1), Integrin alpha-L/beta-2 (P05107 whole entry): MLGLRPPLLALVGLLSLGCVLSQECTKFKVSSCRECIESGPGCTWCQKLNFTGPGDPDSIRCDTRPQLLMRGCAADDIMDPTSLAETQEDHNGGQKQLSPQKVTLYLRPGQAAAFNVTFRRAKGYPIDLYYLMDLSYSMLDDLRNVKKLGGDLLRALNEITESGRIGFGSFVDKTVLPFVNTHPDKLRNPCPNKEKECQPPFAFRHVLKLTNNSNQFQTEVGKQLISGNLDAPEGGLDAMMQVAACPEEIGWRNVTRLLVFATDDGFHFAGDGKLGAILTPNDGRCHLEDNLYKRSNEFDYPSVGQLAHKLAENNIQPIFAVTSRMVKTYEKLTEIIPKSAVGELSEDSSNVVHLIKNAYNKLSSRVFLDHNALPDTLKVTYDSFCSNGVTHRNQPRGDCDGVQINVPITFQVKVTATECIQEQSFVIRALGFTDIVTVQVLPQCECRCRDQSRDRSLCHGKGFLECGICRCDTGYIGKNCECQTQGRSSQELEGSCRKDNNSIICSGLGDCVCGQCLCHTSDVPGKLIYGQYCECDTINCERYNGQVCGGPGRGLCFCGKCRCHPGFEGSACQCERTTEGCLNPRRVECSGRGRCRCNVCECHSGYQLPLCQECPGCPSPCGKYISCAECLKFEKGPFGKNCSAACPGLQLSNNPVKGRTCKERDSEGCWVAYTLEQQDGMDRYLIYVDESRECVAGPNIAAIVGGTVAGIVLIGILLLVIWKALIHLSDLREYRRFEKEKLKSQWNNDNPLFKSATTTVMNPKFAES
# JY = test: Inhibition of JY8 cell adhesion process (The assay was run with 1% fetal bovine serum); type: functional, cell-based; details: Homo sapiens, JY-8
# Summary of the method: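 JY-8 cells […] in the presence of 1% fetal bovine serum. Six concentrations from 6.4 × 10^-9 to 2 × 10^-5 were run in duplicate. IC50 is the mean of repeat measurements, with the range given.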
# [2] = Oral bioavailability in rat; type: ADME, organism-based; details: in vivo
# Summary of the method: (§1)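 Rats (n = 4/group) received 5 mg/kg either iv as a slow jugular bolus or po by gavage. The terminal-phase rate constant gave t1/2 and AUC extrapolated to infinity. F compares oral with iv AUC.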
# [3] = Half life period after iv dose in rat; type: ADME, organism-based; details: in vivo; summary of the method: as §1
# Rattus norvegicus [4] = test: Cmax value after po dose in rat; type: ADME, organism-based; design: route oral; details: in vivo; summary of the method: as §1
# [5] = Clearance after iv dose in rat; details: in vivo
# [6] = Mean residence time after po dose in rat; type: ADME, organism-based; details: in vivo; summary of the method: as §1
# Rattus norvegicus [7] = test: Half life period after intravenous dose in rat; type: ADME, organism-based; details: in vivo; summary of the method: as §1
# Rattus norvegicus [8] = test: heart rate in a rat model of ischemia immediately prior to the occlusion at 50 mg/kg dose; type: functional
# Rattus norvegicus [9] = test: heart rate in a rat model of reperfusion after 5 min at 50 mg/kg dose; type: functional
# Rattus norvegicus [10] = test: heart rate in a rat model of reperfusion after 60 min at 50 mg/kg dose; type: functional
# Rattus norvegicus [11] = test: heart rate pressure in a rat model of reperfusion after 120 min at 3 mg/kg dose; type: functional
# Rattus norvegicus [12] = test: heart rate pressure in a rat model of reperfusion after 180 min at 3 mg/kg dose; type: functional
# Rattus norvegicus [13] = test: heart rate pressure in a rat model of reperfusion after 5 min at 3 mg/kg dose; type: functional
# Rattus norvegicus [14] = test: heart rate pressure in a rat model of reperfusion after 60 min at 3 mg/kg dose; type: functional
# Rattus norvegicus [15] = test: heart rate in a rat model of ischemia after 15 min at 3 mg/kg dose; type: functional
# Rattus norvegicus [16] = test: heart rate in a rat model of ischemia after 15 min at 50 mg/kg dose; type: functional
# Rattus norvegicus [17] = test: heart rate in a rat model of ischemia immediately prior to the occlusion at 3 mg/kg dose; type: functional
# Rattus norvegicus [18] = test: mean arterial pressure in a rat model of ischemia after 15 min at 3 mg/kg dose; type: functional, Artery
# Rattus norvegicus [19] = test: mean arterial pressure in a rat model of ischemia after 15 min at 50 mg/kg dose; type: functional, Artery
# Rattus norvegicus [20] = test: mean arterial pressure in a rat model of ischemia immediately prior to the occlusion at 3 mg/kg dose; type: functional, Artery
# Rattus norvegicus [21] = test: mean arterial pressure in a rat model of ischemia immediately prior to the occlusion at 50 mg/kg dose; type: functional, Artery
# Rattus norvegicus [22] = test: mean arterial pressure in a rat model of reperfusion after 120 min at 3 mg/kg dose; type: functional, Artery
# Rattus norvegicus [23] = test: mean arterial pressure in a rat model of reperfusion after 120 min at 50 mg/kg dose; type: functional, Artery
# Rattus norvegicus [24] = test: mean arterial pressure in a rat model of reperfusion after 180 min at 3 mg/kg dose; type: functional, Artery
# Rattus norvegicus [25] = test: mean arterial pressure in a rat model of reperfusion after 180 min at 50 mg/kg dose; type: functional, Artery
# Rattus norvegicus [26] = test: mean arterial pressure in a rat model of reperfusion after 5 min at 3 mg/kg dose; type: functional, Artery
# Rattus norvegicus [27] = test: mean arterial pressure in a rat model of reperfusion after 5 min at 50 mg/kg dose; type: functional, Artery
# Rattus norvegicus [28] = test: mean arterial pressure in a rat model of reperfusion after 60 min at 3 mg/kg dose; type: functional, Artery
# Rattus norvegicus [29] = test: mean arterial pressure in a rat model of reperfusion after 60 min at 50 mg/kg dose; type: functional, Artery
# Rattus norvegicus [30] = test: rate pressure product in a rat model of ischemia immediately prior to the occlusion at 50 mg/kg dose; type: functional
# Rattus norvegicus [31] = test: rate pressure product in a rat model of reperfusion after 120 min at 3 mg/kg dose; type: functional
# Rattus norvegicus [32] = test: rate pressure product in a rat model of reperfusion after 120 min at 50 mg/kg dose; type: functional
# Rattus norvegicus [33] = test: rate pressure product in a rat model of reperfusion after 180 min at 3 mg/kg dose; type: functional
# Rattus norvegicus [34] = test: rate pressure product in a rat model of reperfusion after 180 min at 50 mg/kg dose; type: functional
# Rattus norvegicus [35] = test: rate pressure product in a rat model of reperfusion after 5 min at 3 mg/kg dose; type: functional
# Rattus norvegicus [36] = test: rate pressure product in a rat model of reperfusion after 5 min at 50 mg/kg dose; type: functional
# Rattus norvegicus [37] = test: rate pressure product in a rat model of reperfusion after 60 min at 3 mg/kg dose; type: functional
# Rattus norvegicus [38] = test: rate pressure product in a rat model of reperfusion after 60 min at 50 mg/kg dose; type: functional
# Rattus norvegicus [39] = test: rate pressure product in a rat model of ischemia after 15 min at 3 mg/kg dose; type: functional
# Rattus norvegicus [40] = test: rate pressure product in a rat model of ischemia after 15 min at 50 mg/kg dose; type: functional
# Rattus norvegicus [41] = test: rate pressure product in a rat model of ischemia immediately prior to the occlusion at 3 mg/kg dose; type: functional
# Canis familiaris [42] = test: Cmax value after po dose in dog; details: in vivo
# [43] = Clearance after intravenous dose in rat; details: in vivo, CL
# Rattus norvegicus [44] = test: Clearance after intravenous dose in rat; details: in vivo
# Canis familiaris [45] = test: Mean residence time after po dose in dog; details: in vivo
# Rattus norvegicus [46] = test: heart rate in a rat model of reperfusion after 120 min at 50 mg/kg dose
# Rattus norvegicus [47] = test: heart rate in a rat model of reperfusion after 180 min at 50 mg/kg dose
# [48] = Percent oral bioavailability after po dose; type: ADME, organism-based; details: eutheria, in vivo
# [49] = Cmax value after po dose; type: ADME, organism-based; design: route oral; details: in vivo
compound,measurement,setting,value
CNC(=O)N1CCN(C(=O)/C=C/c2ccc(Sc3ccccc3C(C)C)c([N+](=O)[O-])c2)CC1,IC50,[1],0.025 µM
CC(C)c1ccccc1Sc1ccc(/C=C/C(=O)N2CCOC(c3nnn[nH]3)C2)cc1[N+](=O)[O-] (configuration not stated),IC50,JY,0.002 µM
same,IC50,[1],0.02 µM
CC(C)c1ccccc1Sc1ccc(/C=C/C(=O)N2CCNC(CO)C2)cc1[N+](=O)[O-] (configuration not stated),bioavailability,[2],0%
same,half-life,[3],1.9 h
same,Cmax,Rattus norvegicus [4],0 ug m l-1
same,IC50,[1],0.28 µM
same,Solubility,Water solubility,5 µg/mL
same,clearance,[5],53.3 mL/min/kg
CC(C)c1ccccc1Sc1ccc(/C=C/C(=O)N2CCC(S(=O)(=O)O)CC2)cc1[N+](=O)[O-],IC50,[1],0.09 µM
CC(C)c1ccccc1Sc1ccc(/C=C/C(=O)N2CCN(C)CC2)cc1[N+](=O)[O-],IC50,[1],0.13 µM
COC(=O)C1CN(C(=O)/C=C/c2ccc(Sc3ccccc3C(C)C)c([N+](=O)[O-])c2)CCN1 (configuration not stated),IC50,JY,0.098 µM
same,IC50,[1],0.06 µM
CC(C)c1ccccc1Sc1ccc(/C=C/C(=O)N2CCNCC2)cc1[N+](=O)[O-],IC50,[1],0.45 µM
CC(C)c1ccccc1Sc1ccc(/C=C/C(=O)N2CCC3(CC2)OCCO3)cc1[N+](=O)[O-],IC50,[1],0.055 µM
CC(C)c1ccccc1Sc1ccc(/C=C/C(=O)N2CCN(C(=O)c3ccncc3)CC2)cc1[N+](=O)[O-],IC50,JY,0.02 µM
same,IC50,[1],0.066 µM
CC(C)c1ccccc1Sc1ccc(/C=C/C(=O)N2CCCC(C(=O)O)C2)cc1[N+](=O)[O-] (configuration not stated),bioavailability,[2],19%
same,MRT,[6],11.3 h
same,half-life,[3],0.4 h
same,Cmax,Rattus norvegicus [4],0.45 ug m l-1
same,IC50,JY,0.09 µM
same,IC50,[1],0.03 µM
same,clearance,[5],35 mL/min/kg
CC(C)c1ccccc1Sc1ccc(/C=C/C(=O)N2CC=CC2C(=O)O)cc1C(F)(F)F (configuration not stated),IC50,[1],0.13 µM
COC(=O)N1CCN(C(=O)/C=C/c2ccc(Sc3ccccc3C(C)C)c([N+](=O)[O-])c2)C(C(=O)O)C1 (configuration not stated),IC50,[1],0.13 µM
CC(C)c1ccccc1Sc1ccc(/C=C/C(=O)N2CCC(C(=O)O)CC2)cc1[N+](=O)[O-],bioavailability,[2],21%
same,MRT,[6],3.5 h
same,half-life,[3],1.15 h
same,Cmax,Rattus norvegicus [4],0.5 ug m l-1
same,IC50,JY,0.165 µM
same,IC50,[1],0.031 µM
same,clearance,[5],13.2 mL/min/kg
CC(C)c1ccccc1Sc1ccc(/C=C/C(=O)N2CCC(=O)CC2)cc1[N+](=O)[O-],IC50,JY,0.24 µM
same,IC50,[1],0.06 µM
CC(C)c1ccccc1Sc1ccc(/C=C/C(=O)N2CCNC(C(=O)N(C)C)C2)cc1[N+](=O)[O-] (configuration not stated),IC50,[1],0.075 µM
CC(=O)N1CCN(C(=O)/C=C/c2ccc(Sc3ccccc3C(C)C)c([N+](=O)[O-])c2)CC1C(=O)O (configuration not stated),IC50,[1],0.68 µM
COC(=O)C1CN(C(=O)/C=C/c2ccc(Sc3ccccc3C(C)C)c([N+](=O)[O-])c2)CCN1C (configuration not stated),IC50,JY,0.11 µM
same,IC50,[1],0.045 µM
O=C(O)C1CCCN(C(=O)/C=C/c2ccc(Sc3ccc4c(c3)OCCO4)c(C(F)(F)F)c2)C1 (configuration not stated),F,[2],29% and 55%
same,MRT,[6],5 h
same,T1/2,Rattus norvegicus [7],2.3 h and 5.7 h
same,Cmax,Rattus norvegicus [4],1.5 ug m l-1
same,IC50,JY,0.14 µM
same,IC50,[1],0.025 µM
same,HR,Rattus norvegicus [8],419 beats min-1
same,HR,Rattus norvegicus [9],382 beats min-1
same,HR,Rattus norvegicus [10],396 beats min-1
same,HR,Rattus norvegicus [11],371 beats min-1
same,HR,Rattus norvegicus [12],376 beats min-1
same,HR,Rattus norvegicus [13],379 beats min-1
same,HR,Rattus norvegicus [14],382 beats min-1
same,HR,Rattus norvegicus [15],391 beats min-1
same,HR,Rattus norvegicus [16],400 beats min-1
same,HR,Rattus norvegicus [17],393 beats min-1
same,MAP,Rattus norvegicus [18],107 mmHg
same,MAP,Rattus norvegicus [19],105 mmHg
same,MAP,Rattus norvegicus [20],118 mmHg
same,MAP,Rattus norvegicus [21],128 mmHg
same,MAP,Rattus norvegicus [22],85 mmHg
same,MAP,Rattus norvegicus [23],96 mmHg
same,MAP,Rattus norvegicus [24],95 mmHg
same,MAP,Rattus norvegicus [25],80 mmHg
same,MAP,Rattus norvegicus [26],98 mmHg
same,MAP,Rattus norvegicus [27],105 mmHg
same,MAP,Rattus norvegicus [28],99 mmHg
same,MAP,Rattus norvegicus [29],118 mmHg
same,RPP,Rattus norvegicus [30],54000 mmHg beats min-1
same,RPP,Rattus norvegicus [31],31800 mmHg beats min-1
same,RPP,Rattus norvegicus [32],38100 mmHg beats min-1
same,RPP,Rattus norvegicus [33],35100 mmHg beats min-1
same,RPP,Rattus norvegicus [34],32000 mmHg beats min-1
same,RPP,Rattus norvegicus [35],37500 mmHg beats min-1
same,RPP,Rattus norvegicus [36],40200 mmHg beats min-1
same,RPP,Rattus norvegicus [37],38100 mmHg beats min-1
same,RPP,Rattus norvegicus [38],46700 mmHg beats min-1
same,RPP,Rattus norvegicus [39],41800 mmHg beats min-1
same,RPP,Rattus norvegicus [40],42700 mmHg beats min-1
same,RPP,Rattus norvegicus [41],46400 mmHg beats min-1
same,Cmax,Canis familiaris [42],3700 ng/mL
same,clearance,[43],4.83 mL/min/kg
same,clearance,Rattus norvegicus [44],5.67 mL/min/kg
same,MRT,Canis familiaris [45],5.7 h
same,HR,Rattus norvegicus [46],397 beats min-1
same,HR,Rattus norvegicus [47],399 beats min-1
COC(=O)C1CNCCN1C(=O)/C=C/c1ccc(Sc2ccccc2C(C)C)c([N+](=O)[O-])c1 (configuration not stated),IC50,[1],0.34 µM
O=C(O)C1CCN(C(=O)/C=C/c2ccc(Sc3ccc4c(c3)OCCO4)c(C(F)(F)F)c2)CC1,bioavailability,[2],39%
same,MRT,[6],6.7 h
same,half-life,[3],3.9 h
same,Cmax,Rattus norvegicus [4],2.8 ug m l-1
same,IC50,JY,0.15 µM
same,IC50,[1],0.03 µM
same,clearance,[5],2 mL/min/kg
CC(=O)N1CCN(C(=O)/C=C/c2ccc(Sc3ccccc3C(C)C)c([N+](=O)[O-])c2)CC1 [A-286982],bioavailability,[48],0%
same,Cmax,[49],0 ug m l-1
same,Solubility,Water solubility,< 1 µg/mL
same,clearance,Clearance after iv dose,45 mL/min/kg
